Values after ≈ are worked out from the molar mass of the structure shown. Values belong to the molecule of their own block, whether it stands above or below them. Active and inactive are the calls of the source. The calls are words filed in the database; no cut-off is given here.
How the values were obtained:
HT-29 = test: Cytotoxicity against human HT-29 cells after 48 hrs by MTT assay; type: functional, cell-based; details: HT-29, 48 h
COLO 205 = test: Cytotoxicity against human COLO205 cells after 48 hrs by MTT assay; type: functional, cell-based; details: COLO 205, 48 h
How it was run: (§1)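 MTT assay. Medium with 10% FBS and 2 mM L-glutamine was DMEM for A431 and Colo-205, RPMI for A549, and MEM for MCF-7. Cultures were preincubated 24 h at 37 °C, 5% CO2. 1 × 10⁴ cells (trypan blue count) were exposed to 200, 100, 50, 25 and 10 concentration levels for 48 h at 37 °C. MTT was added for 4 h, formazan dissolved in DMSO, and A570 read. IC50 was curve-fitted from viability versus untreated cells, three experiments.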

MCF7 [1] = test: Cytotoxicity against human MCF7 cells after 48 hrs by MTT assay; type: functional, cell-based; details: MCF7, 48 h; how it was run: as §1
A549 = test: Cytotoxicity against human A549 cells after 48 hrs by MTT assay; type: functional, cell-based; details: A549, 48 h; how it was run: as §1
A-431 = test: Cytotoxicity against human A431 cells after 48 hrs by MTT assay; type: functional, cell-based; details: A-431, 48 h; how it was run: as §1
MCF7 [2] = test: Ratio IC50 for monastrol to compound for human MCF7 cells; type: functional
Klebsiella pneumoniae [3] = test: Antibacterial activity against Klebsiella pneumoniae assessed as zone of inhibition at 100 ug/ml by agar plate method; type: functional; details: read-out: IZ
How it was run: (§2)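 Well diffusion on Mueller-Hinton agar. Inoculum from 3–5 colonies was grown in nutrient broth and adjusted to 0.5 McFarland (about 1 × 10⁸ CFU/mL), then swabbed over the plate. Compounds were dissolved in DMSO and added to duplicate 6 mm wells. Plates were incubated 18 h at 37 °C, and inhibition zone diameter was read to the nearest mm. Ciprofloxacin was the positive control and DMSO the negative control.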

Pseudomonas aeruginosa = test: Antibacterial activity against Pseudomonas aeruginosa assessed as zone of inhibition at 100 ug/ml by agar plate method; type: functional; details: read-out: IZ; how it was run: as §2
Escherichia coli [4] = test: Antibacterial activity against Escherichia coli assessed as zone of inhibition at 100 ug/ml by agar plate method; type: functional; details: read-out: IZ; how it was run: as §2
[5] = tested on: Staphylococcus epidermidis; test: Antibacterial activity against Staphylococcus epidermidis assessed as zone of inhibition at 50 ug/ml by agar plate method; type: functional, organism-based; how it was run: as §2
Klebsiella pneumoniae [6] = test: Antibacterial activity against Klebsiella pneumoniae assessed as zone of inhibition at 50 ug/ml by agar plate method; type: functional, organism-based; how it was run: as §2
Staphylococcus aureus = test: Antibacterial activity against Staphylococcus aureus assessed as zone of inhibition at 100 ug/ml by agar plate method; type: functional; details: read-out: IZ; how it was run: as §2
Nucleic Acid = test: Binding affinity to calf thymus DNA assessed as change in melting temperature at compound to DNA ratio of 1:5 after 18 hrs at pH 7; type: nucleic-acid assay; details: Bos taurus
How it was run: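 Thermal melting of calf thymus DNA in 10 mM sodium phosphate with 1 mM Na2EDTA, pH 7.00. Compound was added from DMSO stock at a fixed 1:5 compound:DNA molar ratio. The mix was incubated 18 h at 37 °C, then A260 was monitored while heating at 1 °C/min over 40–90 °C. ΔTm is relative to DNA alone.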

Escherichia coli [7] = test: Antibacterial activity against Escherichia coli assessed as zone of inhibition at 50 ug/ml by agar plate method; type: functional, organism-based; how it was run: as §2
Bacillus subtilis [8] = test: Antibacterial activity against Bacillus subtilis assessed as zone of inhibition at 100 ug/ml by agar plate method; type: functional; details: read-out: IZ; how it was run: as §2
Bacillus subtilis [9] = test: Antibacterial activity against Bacillus subtilis assessed as zone of inhibition at 50 ug/ml by agar plate method; type: functional, organism-based; how it was run: as §2
[10] = tested on: Staphylococcus epidermidis; test: Antibacterial activity against Staphylococcus epidermidis assessed as zone of inhibition at 100 ug/ml by agar plate method; type: functional; details: read-out: IZ; how it was run: as §2

SMILES: COC(=O)[C@@H]1CCCN1C(=O)C1=C(C)NC(=S)NC1c1ccc(OCCCOc2ccc(C3NC(=S)NC(C)=C3C(=O)N3CCC[C@H]3C(=O)OC)cc2OC)c(OC)c1 (stereo not given in full)
- IC50 (HT-29): > 200 µg/mL
- IC50 (COLO 205): 92 µg/mL (≈ 108 µM)
- IC50 (MCF7 [1]): 140 µg/mL (≈ 165 µM)
- IC50 (A549): 180 µg/mL (≈ 212 µM)
- IC50 (A-431): 165 µg/mL (≈ 194 µM)

SMILES: CCOC(=O)C1=C(C)NC(=S)NC1c1ccc(OCCCOc2ccc(C3NC(=S)NC(C)=C3C(=O)OCC)cc2OC)c(OC)c1 (stereo not given)
- IC50 (HT-29): > 200 µg/mL
- IC50 (COLO 205): 49 µg/mL (≈ 71.5 µM)
- IC50 (MCF7 [1]): 22 µg/mL (≈ 32.1 µM)
- IC50 (A549): 116 µg/mL (≈ 169 µM)
- IC50 (A-431): 66 µg/mL (≈ 96.4 µM)
- Ratio IC50 (MCF7 [2]): 2

- ΔTm (Nucleic Acid): 0.1 °C
SMILES: CCOC(=O)C1=C(C)NC(=S)NC1c1cccc(OCCCOc2cccc(C3NC(=S)NC(C)=C3C(=O)OCC)c2)c1 (stereo not given)
- zone of inhibition at 100 µg/mL (Klebsiella pneumoniae [3]): 5 mm
- IC50 (HT-29): > 200 µg/mL
- zone of inhibition at 100 µg/mL (Pseudomonas aeruginosa): 12 mm
- IC50 (COLO 205): 144 µg/mL (≈ 230 µM)
- IC50 (MCF7 [1]): 16 µg/mL (≈ 25.6 µM)
- IC50 (A549): 120 µg/mL (≈ 192 µM)
- zone of inhibition at 100 µg/mL (Escherichia coli [4]): 20 mm
- Activity [5]: inactive
- Activity (Klebsiella pneumoniae [6]): inactive
- zone of inhibition at 100 µg/mL (Staphylococcus aureus): 10 mm
- IC50 (A-431): 76 µg/mL (≈ 122 µM)
- Activity (Escherichia coli [7]): inactive
- zone of inhibition at 100 µg/mL (Bacillus subtilis [8]): 8 mm
- Activity (Bacillus subtilis [9]): inactive
- Ratio IC50 (MCF7 [2]): 3
- zone of inhibition at 100 µg/mL [10]: 15 mm

SMILES: O=C(O)c1cn(C2CC2)c2cc(N3CCNCC3)c(F)cc2c1=O [CIPROFLOXACIN]
- zone of inhibition at 100 µg/mL (Klebsiella pneumoniae [3]): 12 mm
- zone of inhibition at 100 µg/mL (Pseudomonas aeruginosa): 38 mm
- zone of inhibition at 100 µg/mL (Escherichia coli [4]): 35 mm
- Activity [5]: inactive
- Activity (Klebsiella pneumoniae [6]): inactive
- zone of inhibition at 100 µg/mL (Staphylococcus aureus): 25 mm
- Activity (Escherichia coli [7]): inactive
- zone of inhibition at 100 µg/mL (Bacillus subtilis [8]): 33 mm
- Activity (Bacillus subtilis [9]): inactive
- zone of inhibition at 100 µg/mL [10]: 35 mm

- ΔTm (Nucleic Acid): 2.8 °C
SMILES: COC(=O)[C@@H]1CCCN1C(=O)C1=C(C)NC(=S)NC1c1ccc(OC/C=C/COc2ccc(C3NC(=S)NC(C)=C3C(=O)N3CCC[C@H]3C(=O)OC)cc2OC)c(OC)c1 (stereo not given in full)
- IC50 (HT-29): > 200 µg/mL
- IC50 (COLO 205): 69 µg/mL (≈ 80 µM)
- IC50 (MCF7 [1]): 60 µg/mL (≈ 69.5 µM)
- IC50 (A549): 158 µg/mL (≈ 183 µM)
- IC50 (A-431): 34 µg/mL (≈ 39.4 µM)

SMILES: COC(=O)[C@@H]1CCCN1C(=O)C1=C(C)NC(=S)NC1c1ccc(OCCCCCOc2ccc(C3NC(=S)NC(C)=C3C(=O)N3CCC[C@H]3C(=O)OC)cc2OC)c(OC)c1 (stereo not given in full)
- IC50 (HT-29): > 200 µg/mL
- IC50 (COLO 205): 142 µg/mL (≈ 162 µM)
- IC50 (MCF7 [1]): 55 µg/mL (≈ 62.6 µM)
- IC50 (A549): 150 µg/mL (≈ 171 µM)
- IC50 (A-431): 125 µg/mL (≈ 142 µM)

- ΔTm (Nucleic Acid): 2.5 °C
SMILES: COC(=O)[C@@H]1CCCN1C(=O)C1=C(C)NC(=S)NC1c1cccc(OC/C=C/COc2cccc(C3NC(=S)NC(C)=C3C(=O)N3CCC[C@H]3C(=O)OC)c2)c1 (stereo not given in full)
- IC50 (HT-29): > 200 µg/mL
- IC50 (COLO 205): 127 µg/mL (≈ 158 µM)
- IC50 (MCF7 [1]): 54 µg/mL (≈ 67.2 µM)
- IC50 (A549): 148 µg/mL (≈ 184 µM)
- IC50 (A-431): 96 µg/mL (≈ 120 µM)

- ΔTm (Nucleic Acid): 3.2 °C
SMILES: CCOC(=O)C1=C(C)NC(=S)NC1c1ccc(OC/C=C/COc2ccc(C3NC(=S)NC(C)=C3C(=O)OCC)cc2OC)c(OC)c1 (stereo not given)
- IC50 (HT-29): > 200 µg/mL
- IC50 (COLO 205): 90 µg/mL (≈ 129 µM)
- IC50 (MCF7 [1]): 35 µg/mL (≈ 50.2 µM)
- IC50 (A549): 165 µg/mL (≈ 237 µM)
- IC50 (A-431): 185 µg/mL (≈ 265 µM)

SMILES: COC(=O)[C@@H]1CCCN1C(=O)C1=C(C)NC(=S)NC1c1cccc(OCCCCOc2cccc(C3NC(=S)NC(C)=C3C(=O)N3CCC[C@H]3C(=O)OC)c2)c1 (stereo not given in full)
- IC50 (HT-29): > 200 µg/mL
- IC50 (COLO 205): 154 µg/mL (≈ 191 µM)
- IC50 (MCF7 [1]): 128 µg/mL (≈ 159 µM)
- IC50 (A549): > 200 µg/mL
- IC50 (A-431): 148 µg/mL (≈ 184 µM)

SMILES: CCOC(=O)C1=C(C)NC(=S)NC1c1ccc(OC/C=C\COc2ccc(C3NC(=S)NC(C)=C3C(=O)OCC)cc2OC)c(OC)c1 (stereo not given)
- IC50 (HT-29): > 200 µg/mL
- zone of inhibition at 100 µg/mL (Pseudomonas aeruginosa): 15 mm
- IC50 (COLO 205): 120 µg/mL (≈ 172 µM)
- IC50 (MCF7 [1]): 84 µg/mL (≈ 121 µM)
- IC50 (A549): > 200 µg/mL
- zone of inhibition at 100 µg/mL (Escherichia coli [4]): 12 mm
- Activity [5]: inactive
- Activity (Klebsiella pneumoniae [6]): inactive
- zone of inhibition at 100 µg/mL (Staphylococcus aureus): 12 mm
- IC50 (A-431): 170 µg/mL (≈ 244 µM)
- Activity (Escherichia coli [7]): inactive
- zone of inhibition at 100 µg/mL (Bacillus subtilis [8]): 13 mm
- Activity (Bacillus subtilis [9]): inactive
- zone of inhibition at 100 µg/mL [10]: 18 mm

From ChEMBL document CHEMBL1806360, “Synthesis and biological evaluation of conformationally flexible as well as restricted dimers of monastrol and related dihydropyrimidones” (Eur J Med Chem, 2011)
